Converted amounts (≈) assume the structure as drawn.
How the values were obtained:
Assay type in all cases: functional
Staphylococcus aureus = test: Antibacterial activity against Staphylococcus aureus ATCC 25923 after 18 to 24 hrs by serial plate dilution method
Streptococcus pyogenes = test: Antibacterial activity against Streptococcus pyogenes after 18 to 24 hrs by serial plate dilution method
Pseudomonas aeruginosa = test: Antibacterial activity against Pseudomonas aeruginosa ATCC 27853 after 18 to 24 hrs by […]
Klebsiella pneumoniae = test: Antibacterial activity against Klebsiella pneumoniae after 18 to 24 hrs by […]
Escherichia coli = test: Antibacterial activity against Escherichia coli ATCC 25922 after 18 to 24 hrs by […]
[1] = test system: Mycobacterium tuberculosis; test: Antimycobacterial activity against Mycobacterium tuberculosis H37Rv ATCC 27294 after 7 days by resazurin method; conditions: H37Rv ATCC 27294, 168 h
In short: (§1)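 H37Rv was grown in Middlebrook 7H9 broth with 10% OADC, diluted to McFarland 2 in the same medium, and added to fresh medium in 96-well plates with compound. Compounds were tested at 1, 10 and 100. The dye turned pink in controls after […] at 37 °C.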

[2] = test system: Mycolicibacterium smegmatis; test: Antimycobacterial activity against Mycobacterium smegmatis ATCC 19420 after 7 days by resazurin method; conditions: ATCC 19420, 168 h
In short: (§2)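 MIC was determined by resazurin microplate assay. Resazurin turns from blue to pink when reduced by viable cells, and wells with no colour change were scored as inhibited. Isoniazid and rifampicin were reference drugs.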

[3] = test system: Mycolicibacterium fortuitum; test: Antimycobacterial activity against Mycobacterium fortuitum ATCC 19542 after 7 days by resazurin method; conditions: ATCC 19542, 168 h; in short: as §2
[4] = test system: Mycobacterium tuberculosis; test: Antimycobacterial activity against Mycobacterium tuberculosis H37Rv ATCC 27294 assessed as inhibition of bacterial growth at 1 to 100 ug/ml after 7 days by resazurin method; in short: as §1

Row | SMILES | MIC (Staphylococcus aureus) [µg/mL] | MIC (Streptococcus pyogenes) [µg/mL] | MIC (Pseudomonas aeruginosa) [µg/mL] | MIC (Klebsiella pneumoniae) [µg/mL] | MIC (Escherichia coli) [µg/mL] | MIC [1] [µg/mL] | MIC [2] [µg/mL] | MIC [3] [µg/mL] | inhibition (INH) [4] [%]
1 | CCc1ccc(C(=O)NCc2cn(-c3cc(C)nc4ccc(OC)cc34)nn2)cc1 | 3.12 (≈ 7.77 µM) | 3.12 (≈ 7.77 µM) | 6.25 (≈ 15.6 µM) | 3.12 (≈ 7.77 µM) | 3.12 (≈ 7.77 µM) | 100 (≈ 249 µM) | 100 (≈ 249 µM) | 100 (≈ 249 µM) | 80
2 | COc1ccc2nc(C)cc(-n3cc(CN4CCN(C(=O)C5CCC5)CC4)nn3)c2c1 | 1.6 (≈ 3.8 µM) | 1.6 (≈ 3.8 µM) | 0.8 (≈ 1.9 µM) | 3.12 (≈ 7.42 µM) | 1.6 (≈ 3.8 µM) | 10 (≈ 23.8 µM) | 100 (≈ 238 µM) | 100 (≈ 238 µM) | 90
3 | COc1ccc(S(=O)(=O)NCc2cn(-c3cc(C)nc4ccc(OC)cc34)nn2)cc1 | 6.25 (≈ 14.2 µM) | 1.6 (≈ 3.64 µM) | 1.6 (≈ 3.64 µM) | 1.6 (≈ 3.64 µM) | 3.12 (≈ 7.1 µM) | 0.625 (≈ 1.42 µM) | 10 (≈ 22.8 µM) | 10 (≈ 22.8 µM) | 90
4 | COc1ccc2nc(C)cc(-n3cc(CNS(=O)(=O)c4ccc(Cl)c(Cl)c4)nn3)c2c1 | 1.6 (≈ 3.34 µM) | 3.12 (≈ 6.52 µM) | 12.5 (≈ 26.1 µM) | 3.12 (≈ 6.52 µM) | 12.5 (≈ 26.1 µM) | 100 (≈ 209 µM) | 100 (≈ 209 µM) | 100 (≈ 209 µM) | –
5 | COc1ccc2nc(C)cc(-n3cc(CNC(=O)C4CCC4)nn3)c2c1 | 1.6 (≈ 4.55 µM) | 0.8 (≈ 2.28 µM) | 0.8 (≈ 2.28 µM) | 1.6 (≈ 4.55 µM) | 1.6 (≈ 4.55 µM) | 10 (≈ 28.5 µM) | 100 (≈ 285 µM) | 100 (≈ 285 µM) | 85
6 | O=C(O)c1cn(C2CC2)c2cc(N3CCNCC3)c(F)cc2c1=O [CIPROFLOXACIN] | 1 (≈ 3.02 µM) | 0.4 (≈ 1.21 µM) | 0.4 (≈ 1.21 µM) | 0.05 (≈ 0.151 µM) | – | – | – | – | –
7 | COc1ccc2nc(C)cc(-n3cc(CNC(=O)C4CC4)nn3)c2c1 | 0.4 (≈ 1.19 µM) | 0.4 (≈ 1.19 µM) | 1.6 (≈ 4.74 µM) | 0.2 (≈ 0.593 µM) | 0.4 (≈ 1.19 µM) | 1 (≈ 2.96 µM) | 100 (≈ 296 µM) | 100 (≈ 296 µM) | 90
8 | COc1ccc2nc(C)cc(-n3cc(CNC(=O)c4ccccc4F)nn3)c2c1 | 0.8 (≈ 2.04 µM) | 0.2 (≈ 0.511 µM) | 0.4 (≈ 1.02 µM) | 0.2 (≈ 0.511 µM) | 0.4 (≈ 1.02 µM) | 1 (≈ 2.55 µM) | 100 (≈ 255 µM) | 100 (≈ 255 µM) | 90
9 | COc1ccc2nc(C)cc(-n3cc(CN4CCN(C(=O)c5ccccc5F)CC4)nn3)c2c1 | 0.8 (≈ 1.74 µM) | 0.4 (≈ 0.869 µM) | 3.12 (≈ 6.78 µM) | 1.6 (≈ 3.47 µM) | 1.6 (≈ 3.47 µM) | 1 (≈ 2.17 µM) | 5 (≈ 10.9 µM) | 100 (≈ 217 µM) | 90
10 | COc1ccc(C(=O)NCc2cn(-c3cc(C)nc4ccc(OC)cc34)nn2)cc1 | 0.8 (≈ 1.98 µM) | 0.4 (≈ 0.991 µM) | 0.4 (≈ 0.991 µM) | 0.1 (≈ 0.248 µM) | 0.1 (≈ 0.248 µM) | 0.625 (≈ 1.55 µM) | 5 (≈ 12.4 µM) | 10 (≈ 24.8 µM) | 95
11 | COc1ccc2nc(C)cc(-n3cc(CN4CCN(C(=O)c5ccc(Cl)c(Cl)c5)CC4)nn3)c2c1 | 6.25 (≈ 12.2 µM) | 0.8 (≈ 1.56 µM) | 0.8 (≈ 1.56 µM) | 0.8 (≈ 1.56 µM) | 3.12 (≈ 6.1 µM) | 5 (≈ 9.78 µM) | 100 (≈ 196 µM) | 100 (≈ 196 µM) | 85
12 | COc1ccc2nc(C)cc(-n3cc(CNS(=O)(=O)c4ccccc4C(F)(F)F)nn3)c2c1 | 0.8 (≈ 1.68 µM) | 0.4 (≈ 0.838 µM) | 0.4 (≈ 0.838 µM) | 0.4 (≈ 0.838 µM) | 0.2 (≈ 0.419 µM) | 1 (≈ 2.09 µM) | 100 (≈ 209 µM) | 10 (≈ 20.9 µM) | 90
13 | CCc1ccc(C(=O)N2CCN(Cc3cn(-c4cc(C)nc5ccc(OC)cc45)nn3)CC2)cc1 | 6.25 (≈ 13.3 µM) | 6.25 (≈ 13.3 µM) | 6.25 (≈ 13.3 µM) | 3.12 (≈ 6.63 µM) | 3.12 (≈ 6.63 µM) | 100 (≈ 213 µM) | 100 (≈ 213 µM) | 100 (≈ 213 µM) | –
14 | COc1ccc2nc(C)cc(-n3cc(CN4CCN(C(=O)c5ccccc5)CC4)nn3)c2c1 | 0.8 (≈ 1.81 µM) | 0.8 (≈ 1.81 µM) | 0.4 (≈ 0.904 µM) | 0.4 (≈ 0.904 µM) | 0.4 (≈ 0.904 µM) | 10 (≈ 22.6 µM) | 100 (≈ 226 µM) | 100 (≈ 226 µM) | 85
15 | COc1ccc2nc(C)cc(-n3cc(CNS(=O)(=O)c4ccc(C)cc4)nn3)c2c1 | 3.12 (≈ 7.37 µM) | 6.25 (≈ 14.8 µM) | 6.25 (≈ 14.8 µM) | 6.25 (≈ 14.8 µM) | 6.25 (≈ 14.8 µM) | 10 (≈ 23.6 µM) | 100 (≈ 236 µM) | 100 (≈ 236 µM) | 85
16 | COc1ccc2nc(C)cc(-n3cc(CNC(=O)c4ccc(C(F)(F)F)cc4)nn3)c2c1 | 0.4 (≈ 0.906 µM) | 0.2 (≈ 0.453 µM) | 0.4 (≈ 0.906 µM) | 0.2 (≈ 0.453 µM) | 0.4 (≈ 0.906 µM) | 0.625 (≈ 1.42 µM) | 10 (≈ 22.7 µM) | 5 (≈ 11.3 µM) | 95

Source: ChEMBL document CHEMBL1781906, “New quinolin-4-yl-1,2,3-triazoles carrying amides, sulphonamides and amidopiperazines as potential antitubercular agents” (2011)
